Test results from article PMC8958665 (ACS infectious diseases, 2021).
Converted amounts (≈) assume the structure as drawn. Where two headings read alike, the source gives them in different places.

Key:
K. pneumoniae B9 (KPB9) [1] = assay: Broth microdilution colistin potentiation, KPB9; assay type: cell-based, Klebsiella pneumoniae
K. pneumoniae B9 (KPB9) [2] = assay: Broth microdilution standalone MIC, KPB9; assay type: cell-based; conditions: Klebsiella pneumoniae, read-out: standalone MIC against KPB9
NF-κB = NF-κB luciferase reporter assay in HEK293 recombinant cells; assay type: cell-based; conditions: Homo sapiens, HEK293, read-out: Inhibition of NF-κB IC50
[3] = tested on: A. baumannii 4106 (AB4106); assay: Broth microdilution colistin potentiation, AB4106; assay type: cell-based, Acinetobacter baumannii
[4] = tested on: A. baumannii 4106 (AB4106); assay: Broth microdilution standalone MIC, AB4106; assay type: cell-based; conditions: Acinetobacter baumannii, read-out: standalone MIC against AB4106
[5] = tested on: P. aeruginosa strains TRPA161 and TRPA162; assay: Colistin potentiation, colistin-resistant P. aeruginosa strains; assay type: cell-based, Pseudomonas aeruginosa; conditions: no adjuvant
How it was run: (§1)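 Broth microdilution in CAMHB: strains are grown 6 h and diluted to 5 × 10^5 CFU/mL. Test compound is added from DMSO stock, and colistin (from water stock) is serially diluted in the compound-dosed suspension. An undosed aliquot gives the colistin MIC alone. Plates are incubated stationary at 37 °C for 16 h and read at OD600. MIC is 90% growth inhibition versus untreated. Run in duplicate, repeated at least twice.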

[6] = tested on: colistin-resistant K. pneumoniae strains; assay: Colistin potentiation, panel of colistin-resistant K. pneumoniae strains; assay type: cell-based, Klebsiella pneumoniae; conditions: no adjuvant
How it was run: as §1

[7] = tested on: colistin-resistant A. baumannii strains; assay type: cell-based, Acinetobacter baumannii; conditions: no adjuvant
AB4106 = assay: MIC in the presence of polymyxin B nonapeptide; assay type: cell-based, Acinetobacter baumannii; conditions: 10 μg/mL

O=C(Nc1cc(C(F)(F)F)cc(C(F)(F)F)c1)c1cc(Cl)ccc1O [IMD-0354 4, IMD-0354]
KPB9 colistin MIC in the presence of compound (K. pneumoniae B9 (KPB9) [1]; compound at 5 μM, KPB9): 0.5 µg/mL | KPB9 fold reduction of colistin MIC (K. pneumoniae B9 (KPB9) [1]; compound at 5 μM, vs colistin alone (512 μg/mL)): 1024 fold | MIC (K. pneumoniae B9 (KPB9) [2]): 50 µM (≈ 19.2 µg/mL) | IC50 (NF-κB): 1070 ± 60 nM | AB4106 colistin MIC in the presence of compound ([3]; compound at 5 μM, AB4106): 2 µg/mL | AB4106 fold reduction of colistin MIC ([3]; compound at 5 μM, vs colistin alone (2048 μg/mL)): 1024 fold | MIC [4]: 50 µM (≈ 19.2 µg/mL)

colistin
colistin MIC alone ([5]; strain TRPA 161): 1024 µg/mL | colistin MIC alone ([5]; strain TRPA 162): 1024 µg/mL | KPB9 MIC of colistin alone (K. pneumoniae B9 (KPB9) [1]; no adjuvant): 512 µg/mL | colistin MIC alone ([6]; strain KP C3): 128 µg/mL | colistin MIC alone ([6]; strain KP E2): 512 µg/mL | colistin MIC alone ([6]; strain KP F3): 128 µg/mL | colistin MIC alone ([6]; strain KP F9): 256 µg/mL | colistin MIC alone ([6]; strain KP F2210291 mcr-1): 16 µg/mL | colistin MIC alone ([6]; strain KP H2): 256 µg/mL | colistin MIC alone ([6]; strain KP I2): 512 µg/mL | colistin MIC alone ([7]; strain AB 1E4): >512 µg/mL | colistin MIC alone ([7]; strain AB 1F9): >512 µg/mL | colistin MIC alone ([7]; strain AB 1G2): >512 µg/mL | colistin MIC alone ([7]; strain AB 2A8): >512 µg/mL | colistin MIC alone ([7]; strain AB 3941): 1024 µg/mL | colistin MIC alone ([7]; strain AB 4112): 2048 µg/mL | colistin MIC alone ([7]; strain AB 17978 mcr-1): 64 µg/mL | AB4106 MIC of colistin alone ([3]; no adjuvant): 2048 µg/mL

polymyxin B nonapeptide [PMBN]
toxicity against AB4106 (AB4106): no toxicity
